Laboratory results reported in ChEMBL document CHEMBL4433212, “First-of-its-kind STARD3 Inhibitor: In Silico Identification and Biological Evaluation as Anticancer Agent” (ACS Med Chem Lett, 2019).
pIC50: −log10 of the molar value. Calls of active or inactive are those of the source. The rule behind the calls is not given here.

What was measured:
[1] = target: T1, StAR-related lipid transfer protein 3 (Homo sapiens, UniProt Q14849); assay: Inhibition of recombinant human His-tagged StAR-related lipid transfer protein 3 START domain expressed in Escherichia coli BL21(DE3) cells assessed as reduction of protein interaction with cholesterol using 3-hexanoyl-NBD Cholesterol as substrate incubated for 5 mins by competition binding fluorescent assay
T1 sequence (Q14849 whole entry): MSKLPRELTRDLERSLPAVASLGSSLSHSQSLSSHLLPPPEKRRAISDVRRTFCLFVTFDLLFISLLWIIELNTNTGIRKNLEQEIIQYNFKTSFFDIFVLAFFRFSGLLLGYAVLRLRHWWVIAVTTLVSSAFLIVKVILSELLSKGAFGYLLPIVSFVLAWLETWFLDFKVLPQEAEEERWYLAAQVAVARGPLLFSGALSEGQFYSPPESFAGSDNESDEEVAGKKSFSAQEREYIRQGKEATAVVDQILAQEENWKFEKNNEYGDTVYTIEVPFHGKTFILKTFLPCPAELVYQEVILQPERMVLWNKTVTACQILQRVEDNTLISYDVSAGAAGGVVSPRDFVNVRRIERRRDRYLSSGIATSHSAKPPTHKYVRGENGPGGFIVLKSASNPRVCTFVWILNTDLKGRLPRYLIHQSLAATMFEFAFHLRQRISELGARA
Procedure, shortened: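 Competition binding fluorescent assay of cholesterol binding to STARD3, adapted from Tsujishita and Hurley; STARD3 used at 5 μM, selected from a binding titration curve as giving 55.9% completely bound state; IC50 determined.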

MCF7 [2] = assay: Antiproliferative activity against human MCF7 cells after 96 hrs by Cell Titer-Glo based luminescence assay; format: functional; conditions: MCF7, 96 h
MDA-MB-231 [3] = assay: Antiproliferative activity against human MDA-MB-231 after 96 hrs by Cell Titer-Glo based luminescence assay; format: functional; conditions: MDA-MB-231, 96 h
HCT-116 [4] = assay: Antiproliferative activity against human HCT116 cells after 96 hrs by Cell Titer-Glo based luminescence assay; format: functional; conditions: HCT-116, 96 h
MCF7 [5] = assay: Anticlonogenic activity against human MCF7 cells assessed as reduction in cell proliferation after 10 days with replacement of medium for every 3 days by crystal violet staining based visual analysis; format: functional
Procedure, shortened: (§1)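 MCF7, MDA-MB-231 and HCT-116 cells treated with a range of inhibitor concentrations, grown until colonies became visible; colony forming efficiency scored by visual inspection.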

MDA-MB-231 [6] = assay: Anticlonogenic activity against human MDA-MB-231 cells assessed as reduction in cell proliferation after 10 days with replacement of medium for every 3 days by crystal violet staining based visual analysis; format: functional; procedure, shortened: as §1
HCT-116 [7] = assay: Anticlonogenic activity against human HCT116 cells assessed as reduction in cell proliferation after 10 days with replacement of medium for every 3 days by crystal violet staining based visual analysis; format: functional; procedure, shortened: as §1
[8] = target: T2, StAR-related lipid transfer protein 3 (Mus musculus) (UniProt Q61542); assay: Induction of STARD3 degradation in cycloheximide treated mouse NIH/3T3 cells at 100 uM incubated for 24 hrs followed by addition of cycloheximide and measured after 12 hrs by Western blot analysis
T2 sequence (whole entry): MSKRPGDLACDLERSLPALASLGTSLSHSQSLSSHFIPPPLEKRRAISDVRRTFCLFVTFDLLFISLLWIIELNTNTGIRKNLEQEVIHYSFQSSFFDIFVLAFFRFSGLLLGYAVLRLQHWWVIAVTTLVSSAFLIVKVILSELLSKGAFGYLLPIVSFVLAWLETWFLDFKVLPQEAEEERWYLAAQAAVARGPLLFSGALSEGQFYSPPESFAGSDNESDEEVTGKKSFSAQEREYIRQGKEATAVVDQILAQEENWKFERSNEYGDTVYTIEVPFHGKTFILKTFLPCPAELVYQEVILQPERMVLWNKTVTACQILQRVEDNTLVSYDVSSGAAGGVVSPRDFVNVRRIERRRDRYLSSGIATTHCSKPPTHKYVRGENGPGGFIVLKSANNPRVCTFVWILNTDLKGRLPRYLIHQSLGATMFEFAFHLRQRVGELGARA
Procedure, shortened: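 NIH3T3 fibroblasts pretreated with 100 μM inhibitor for 24 h, then given cycloheximide 10 μg/mL and harvested at timed points (hours); STARD3 protein followed by Western blot to track degradation kinetics.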

NIH3T3 = assay: Effect on STARD3 mRNA level in mouse NIH/3T3 cells at 0 to 100 uM incubated for 48 hrs by RT-PCR method; format: ADME, cell-based; conditions: nih3t3, 48 h
Procedure, shortened: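 NIH3T3 fibroblasts exposed to two inhibitor concentrations for 48 h; STARD3 mRNA level then measured.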

[9] = target: T3, StAR-related lipid transfer protein 3 (Homo sapiens) (UniProt Q14849); assay: Inhibition of STARD3 in human MDA-MB-231 cells assessed as increase in FAK protein level at 100 uM incubated for 24 hrs by Western blot analysis; format: cell-based
T3 sequence (whole entry): T1 sequence (Q14849 whole entry)
Procedure, shortened: (§2)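 MDA-MB-231 cells treated with 100 μM inhibitor for 24 and 48 h; total FAK and pTyr397-FAK levels assessed by Western blot against untreated cells.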

[10] = target: T3, StAR-related lipid transfer protein 3 (Homo sapiens); assay: Inhibition of STARD3 in human MDA-MB-231 cells assessed as increase in FAK protein level at 100 uM incubated for 48 hrs by Western blot analysis; format: cell-based; procedure, shortened: as §2
[11] = target: T3, StAR-related lipid transfer protein 3 (Homo sapiens); assay: Inhibition of STARD3 in human MDA-MB-231 cells assessed as increase in phosphorylated FAK protein level at Tyr397 residue at 100 uM incubated for 24 hrs by Western blot analysis; format: cell-based; procedure, shortened: as §2
[12] = target: T3, StAR-related lipid transfer protein 3 (Homo sapiens); assay: Inhibition of STARD3 in human MDA-MB-231 cells assessed as increase in phosphorylated FAK protein level at Tyr397 residue at 100 uM incubated for 48 hrs by Western blot analysis; format: cell-based; procedure, shortened: as §2

## O=C1CN(c2ccc(NC(=O)c3csc(-c4cccc(Cl)c4)n3)cn2)CCN1
[1]
  pIC50: < 4.00

## O=C(/C=C/c1ccccc1F)Nc1ccc(N2CCNC(=O)C2)c(Cl)c1
[1]
  pIC50: < 4.00

## O=c1nc(/C=C/c2ccc(O)c([N+](=O)[O-])c2)[nH]c2c1CCN(Cc1ccccc1)C2
[1]
  pIC50: 4.46
MCF7 [2]
  pIC50: 3.98
MDA-MB-231 [3]
  pIC50: 4.30
HCT-116 [4]
  pIC50: 4.15
MCF7 [5]
  Activity: Dose-dependent effect
MDA-MB-231 [6]
  Activity: Dose-dependent effect
HCT-116 [7]
  Activity: Dose-dependent effect
[8]
  Activity: Active
NIH3T3
  Activity: Non-Toxic
[9]
  inhibition: Active
[10]
  inhibition: Active
[11]
  inhibition: Active
[12]
  inhibition: Active

## O=C(COC(=O)c1ccc(-c2ccc(O)cc2)cc1)NCc1ccc(F)cc1
[1]
  pIC50: < 4.00
